{"source": "ChEMBL document CHEMBL1165873", "about": "“Synthesis and in vitro study of methylene-bis-tetrahydro[1,3]thiazolo[4,5-c]isoxazoles as potential nematicidal agents” (2010)", "key": {"[1]": {"tested_on": "Trichophyton rubrum", "assay": "Antifungal activity against Trichophyton rubrum IFO 9185 after 48 hrs by broth dilution method", "assay_type": "functional", "conditions": "IFO 9185, 48 h", "method_in_brief": "(§1)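 Fungi grown on potato dextrose agar for two weeks at 28 °C. Spores washed three times and resuspended in water at 10⁵ spores/mL initial inoculum. Compounds dissolved in DMSO, serial twofold dilutions 120–0.9 µM in potato dextrose broth. Wells inoculated with about 10^4 cells/mL and incubated ~48–72 h at 28 °C. MIC (µM) read against controls; NCCLS broth dilution.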"}, "[2]": {"tested_on": "Trichophyton mentagrophytes", "assay": "Antifungal activity against Trichophyton mentagrophytes IFO 40996 after 48 hrs by broth dilution method", "assay_type": "functional", "conditions": "IFO 40996, 48 h", "method_in_brief": "as §1"}, "[3]": {"tested_on": "Aspergillus fumigatus", "assay": "Antifungal activity against Aspergillus fumigatus HIC 6094 after 48 hrs by broth dilution method", "assay_type": "functional", "conditions": "HIC 6094, 48 h", "method_in_brief": "as §1"}, "[4]": {"tested_on": "Caenorhabditis elegans", "assay": "Nematicidal activity against Caenorhabditis elegans assessed as immobile nematodes after 2 days", "assay_type": "functional, organism-based", "method_in_brief": "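Worms raised on 8P plates with Na22 bacteria as food. Adults from five-day cultures suspended in water at about 100–250 nematodes/mL. 100 µL of suspension added to compound solutions at various concentrations in 24-well plates at 25 °C. Percentage of immobile worms scored after two days; LD50 derived.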"}, "[5]": {"tested_on": "Candida albicans", "assay": "Antifungal activity against Candida albicans ATCC 10231 after 48 hrs by broth dilution method", "assay_type": "functional", "conditions": "ATCC 10231, 48 h", "method_in_brief": "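Yeast grown 48 h at 28 °C in YPD broth (1% yeast extract, 2% peptone, 2% dextrose), centrifuged and washed twice in sterile water. Compounds dissolved in DMSO, serial twofold dilutions 120–0.9 µM in potato dextrose broth. Wells inoculated with about 10^3 cells/mL and incubated ~48–72 h at 28 °C. MIC (µM) read against controls; NCCLS broth dilution.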"}, "[6]": {"tested_on": "Ditylenchus myceliophagus", "assay": "Nematicidal activity against Ditylenchus myceliophagus assessed as immobile nematodes after 2 days", "assay_type": "functional"}}, "note": "Activity calls are given as the source filed them. No cut-off for these calls is given here."}
{"smiles": "COc1ccc(Cc2ccc(OC)c(C3SC4C(=NOC4c4ccc(F)cc4)N3c3ccc(C)cc3)c2)cc1C1SC2C(=NOC2c2ccc(F)cc2)N1c1ccc(C)cc1", "note": "(centres undefined)", "values": [{"measurement": "MIC", "setting": "[1]", "value": "> 120", "unit": "µM"}, {"measurement": "MIC", "setting": "[2]", "value": 15, "unit": "µM"}, {"measurement": "MIC", "setting": "[3]", "value": 30, "unit": "µM"}, {"measurement": "Activity", "setting": "[4]", "value": "Active"}, {"measurement": "MIC", "setting": "[5]", "value": 7.5, "unit": "µM"}, {"measurement": "Activity", "setting": "[6]", "value": "Active"}]}
{"smiles": "COc1ccc(Cc2ccc(OC)c(C3SC4C(=NOC4c4ccc(F)cc4)N3c3ccc([N+](=O)[O-])cc3)c2)cc1C1SC2C(=NOC2c2ccc(F)cc2)N1c1ccc([N+](=O)[O-])cc1", "note": "(centres undefined)", "values": [{"measurement": "MIC", "setting": "[1]", "value": 30, "unit": "µM"}, {"measurement": "MIC", "setting": "[2]", "value": 7.5, "unit": "µM"}, {"measurement": "MIC", "setting": "[3]", "value": 30, "unit": "µM"}, {"measurement": "Activity", "setting": "[4]", "value": "Active"}, {"measurement": "MIC", "setting": "[5]", "value": 15, "unit": "µM"}, {"measurement": "Activity", "setting": "[6]", "value": "Active"}]}
{"smiles": "COc1ccc(Cc2ccc(OC)c(C3SC4C(=NOC4c4ccc(F)cc4)N3c3ccc(O)cc3)c2)cc1C1SC2C(=NOC2c2ccc(F)cc2)N1c1ccc(O)cc1", "note": "(centres undefined)", "values": [{"measurement": "MIC", "setting": "[1]", "value": 7.5, "unit": "µM"}, {"measurement": "MIC", "setting": "[2]", "value": 7.5, "unit": "µM"}, {"measurement": "MIC", "setting": "[3]", "value": 15, "unit": "µM"}, {"measurement": "Activity", "setting": "[4]", "value": "Active"}, {"measurement": "MIC", "setting": "[5]", "value": 15, "unit": "µM"}, {"measurement": "Activity", "setting": "[6]", "value": "Active"}]}
{"smiles": "C[C@@H]1[C@H](O)[C@@H](C)/C=C/C=C/C=C/C=C/C=C/C=C/C=C/[C@H](O[C@@H]2O[C@H](C)[C@@H](O)[C@H](N)[C@@H]2O)C[C@@H]2O[C@](O)(C[C@@H](O)C[C@@H](O)[C@H](O)CC[C@@H](O)C[C@@H](O)CC(=O)O[C@H]1C)C[C@H](O)[C@H]2C(=O)O", "note": "[AMPHOTERICIN B]", "values": [{"measurement": "MIC", "setting": "[1]", "value": 3.75, "unit": "µM"}, {"measurement": "MIC", "setting": "[2]", "value": 3.75, "unit": "µM"}, {"measurement": "MIC", "setting": "[3]", "value": 3.75, "unit": "µM"}, {"measurement": "MIC", "setting": "[5]", "value": 7.5, "unit": "µM"}]}
{"smiles": "COc1ccccc1C1SC2C(=NOC2c2ccc(F)cc2)N1c1ccc(C)cc1", "note": "(centres undefined)", "values": [{"measurement": "MIC", "setting": "[1]", "value": "> 120", "unit": "µM"}, {"measurement": "MIC", "setting": "[2]", "value": 120, "unit": "µM"}, {"measurement": "MIC", "setting": "[3]", "value": 120, "unit": "µM"}, {"measurement": "MIC", "setting": "[5]", "value": 60, "unit": "µM"}]}
{"smiles": "COc1ccccc1C1SC2C(=NOC2c2ccc(F)cc2)N1c1ccccc1", "note": "(centres undefined)", "values": [{"measurement": "MIC", "setting": "[1]", "value": "> 120", "unit": "µM"}, {"measurement": "MIC", "setting": "[2]", "value": "> 120", "unit": "µM"}, {"measurement": "MIC", "setting": "[3]", "value": "> 120", "unit": "µM"}, {"measurement": "MIC", "setting": "[5]", "value": 120, "unit": "µM"}]}
{"smiles": "COc1ccc(Cc2ccc(OC)c(C3SC4C(=NOC4c4ccc(F)cc4)N3c3ccccc3C)c2)cc1C1SC2C(=NOC2c2ccc(F)cc2)N1c1ccccc1C", "note": "(centres undefined)", "values": [{"measurement": "MIC", "setting": "[1]", "value": 3.75, "unit": "µM"}, {"measurement": "MIC", "setting": "[2]", "value": 3.75, "unit": "µM"}, {"measurement": "MIC", "setting": "[3]", "value": 3.75, "unit": "µM"}, {"measurement": "Activity", "setting": "[4]", "value": "Active"}, {"measurement": "MIC", "setting": "[5]", "value": 3.75, "unit": "µM"}, {"measurement": "Activity", "setting": "[6]", "value": "Active"}]}
{"smiles": "COc1ccccc1C1SC2C(=NOC2c2ccc(F)cc2)N1c1ccc([N+](=O)[O-])cc1", "note": "(centres undefined)", "values": [{"measurement": "MIC", "setting": "[1]", "value": 120, "unit": "µM"}, {"measurement": "MIC", "setting": "[2]", "value": 30, "unit": "µM"}, {"measurement": "MIC", "setting": "[3]", "value": 60, "unit": "µM"}, {"measurement": "MIC", "setting": "[5]", "value": 30, "unit": "µM"}]}
{"smiles": "COc1ccc(Cc2ccc(OC)c(C3SC4C(=NOC4c4ccc(F)cc4)N3c3ccc(Cl)cc3)c2)cc1C1SC2C(=NOC2c2ccc(F)cc2)N1c1ccc(Cl)cc1", "note": "(centres undefined)", "values": [{"measurement": "MIC", "setting": "[1]", "value": 3.75, "unit": "µM"}, {"measurement": "MIC", "setting": "[2]", "value": 3.75, "unit": "µM"}, {"measurement": "MIC", "setting": "[3]", "value": 3.75, "unit": "µM"}, {"measurement": "Activity", "setting": "[4]", "value": "Active"}, {"measurement": "MIC", "setting": "[5]", "value": 3.75, "unit": "µM"}, {"measurement": "Activity", "setting": "[6]", "value": "Active"}]}
{"smiles": "COc1ccccc1C1SC2C(=NOC2c2ccc(F)cc2)N1c1ccccc1C", "note": "(centres undefined)", "values": [{"measurement": "MIC", "setting": "[1]", "value": 15, "unit": "µM"}, {"measurement": "MIC", "setting": "[2]", "value": 30, "unit": "µM"}, {"measurement": "MIC", "setting": "[3]", "value": 30, "unit": "µM"}, {"measurement": "MIC", "setting": "[5]", "value": 60, "unit": "µM"}]}
{"smiles": "COc1ccc(Cc2ccc(OC)c(C3SC4C(=NOC4c4ccc(F)cc4)N3c3ccc(F)cc3)c2)cc1C1SC2C(=NOC2c2ccc(F)cc2)N1c1ccc(F)cc1", "note": "(centres undefined)", "values": [{"measurement": "MIC", "setting": "[1]", "value": 3.75, "unit": "µM"}, {"measurement": "MIC", "setting": "[2]", "value": 3.75, "unit": "µM"}, {"measurement": "MIC", "setting": "[3]", "value": 3.75, "unit": "µM"}, {"measurement": "Activity", "setting": "[4]", "value": "Active"}, {"measurement": "MIC", "setting": "[5]", "value": 3.75, "unit": "µM"}, {"measurement": "Activity", "setting": "[6]", "value": "Active"}]}
{"smiles": "COc1ccc(Cc2ccc(OC)c(C3SC4C(=NOC4c4ccc(F)cc4)N3c3ccccc3)c2)cc1C1SC2C(=NOC2c2ccc(F)cc2)N1c1ccccc1", "note": "(centres undefined)", "values": [{"measurement": "MIC", "setting": "[1]", "value": 30, "unit": "µM"}, {"measurement": "MIC", "setting": "[2]", "value": 60, "unit": "µM"}, {"measurement": "MIC", "setting": "[3]", "value": 60, "unit": "µM"}, {"measurement": "Activity", "setting": "[4]", "value": "Active"}, {"measurement": "MIC", "setting": "[5]", "value": 30, "unit": "µM"}, {"measurement": "Activity", "setting": "[6]", "value": "Active"}]}
{"smiles": "COc1ccccc1C1SC2C(=NOC2c2ccc(F)cc2)N1c1ccc(O)cc1", "note": "(centres undefined)", "values": [{"measurement": "MIC", "setting": "[1]", "value": "> 120", "unit": "µM"}, {"measurement": "MIC", "setting": "[2]", "value": 60, "unit": "µM"}, {"measurement": "MIC", "setting": "[3]", "value": 60, "unit": "µM"}, {"measurement": "MIC", "setting": "[5]", "value": 60, "unit": "µM"}]}
{"smiles": "COc1ccccc1C1SC2C(=NOC2c2ccc(F)cc2)N1c1ccc(Cl)cc1", "note": "(centres undefined)", "values": [{"measurement": "MIC", "setting": "[1]", "value": 30, "unit": "µM"}, {"measurement": "MIC", "setting": "[2]", "value": 30, "unit": "µM"}, {"measurement": "MIC", "setting": "[3]", "value": 30, "unit": "µM"}, {"measurement": "MIC", "setting": "[5]", "value": 30, "unit": "µM"}]}
{"smiles": "COc1ccccc1C1SC2C(=NOC2c2ccc(F)cc2)N1c1ccc(F)cc1", "note": "(centres undefined)", "values": [{"measurement": "MIC", "setting": "[1]", "value": 60, "unit": "µM"}, {"measurement": "MIC", "setting": "[2]", "value": 60, "unit": "µM"}, {"measurement": "MIC", "setting": "[3]", "value": 60, "unit": "µM"}, {"measurement": "MIC", "setting": "[5]", "value": 120, "unit": "µM"}]}
